Activity calls are given as the source filed them. The calls are words filed in the database; no cut-off is given here.
Legend:
Mus musculus [1] = assay: Efficacy against a lethal virus challenge with an interferon sensitive virus, columbia SK was evaluated 14 days postinfection (oral dosing) as number of mice survived out of 15 tested; assay type: functional
Mus musculus [2] = assay: Percent reduction in spleen weight in mice as compared to infected untreated controls at 100 mg/kg; assay type: functional
Procedure, shortened: (§1)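 In BALB/c mice infected ip with Rauscher leukemia virus (same-sex, ≥18 g), compound was given orally in 0.2% Noble agar/saline on days 6, 7 and 8 at 25–200 mg/kg. Animals were weighed on day 14. Spleen weight is expressed as percent reduction versus infected placebo-treated controls, and ≥50% reduction counts as active.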

Ovis aries [3] = assay: Antibody stimulation by serum hemagglutininin titer over the titer for the infected placebo-treated control in sheep red blood cells at 200 mg/Kg of dose; value is 128/16; assay type: functional
Mus musculus [4] = assay: Percent reduction in spleen weight in mice as compared to infected untreated controls at 200 mg/kg; assay type: functional; procedure, shortened: as §1
Ovis aries [5] = assay: Antibody stimulation by serum hemagglutininin titer over the titer for the infected placebo-treated control in sheep red blood cells at 50 mg/Kg of dose; value is 64/16; assay type: functional
Mus musculus [6] = species: Mus musculus; assay: Percent reduction in spleen weight in mice as compared to infected untreated controls; NA = Not Active; assay type: functional, organism-based; procedure, shortened: as §1
Ovis aries [7] = assay: Antibody stimulation by serum hemagglutininin titer over the titer for the infected placebo-treated control in sheep red blood cells at 50 mg/Kg of dose; NA = Not Active; assay type: functional, organism-based
Ovis aries [8] = assay: Antibody stimulation by serum hemagglutininin titer over the titer for the infected placebo-treated control in sheep red blood cells at 100 mg/Kg of dose; value is 512/32; assay type: functional
Ovis aries [9] = assay: Antibody stimulation by serum hemagglutininin titer over the titer for the infected placebo-treated control in sheep red blood cells at 25 mg/Kg of dose; value is 32/16; assay type: functional
Ovis aries [10] = assay: Antibody stimulation by serum hemagglutininin titer over the titer for the infected placebo-treated control in sheep red blood cells at 50 mg/Kg of dose; value is 256/32; assay type: functional
Ovis aries [11] = assay: Antibody stimulation by serum hemagglutininin titer over the titer for the infected placebo-treated control in sheep red blood cells at 200 mg/Kg of dose; value is 64/16; assay type: functional
Ovis aries [12] = assay: Antibody stimulation by serum hemagglutininin titer over the titer for the infected placebo-treated control in sheep red blood cells at 100 mg/Kg of dose; value is 128/16; assay type: functional
Ovis aries [13] = assay: Antibody stimulation by serum hemagglutininin titer over the titer for the infected placebo-treated control in sheep red blood cells at 100 mg/Kg of dose; value is 64/16; assay type: functional
Mus musculus [14] = assay: Percent reduction in spleen weight in mice as compared to infected untreated controls at 25 mg/kg; assay type: functional
Procedure, shortened: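 BALB/c mice of the same sex, weighing at least 18 g and within a 3 g range, were inoculated ip with Rauscher leukemia virus as a 20% (w/v) spleen extract, five per group. Compound in 0.2% Noble agar/saline was given orally on days 6, 7 and 8, with SRBC ip on day 7. Mice were weighed on day 14, and percent spleen-weight reduction was taken versus infected placebo-treated controls.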

Mus musculus [15] = assay: Efficacy against a lethal virus challenge with an interferon sensitive virus, columbia SK was evaluated 14 days postinfection (oral dosing) as number of mice survived out of 20 tested; assay type: functional
Ovis aries [16] = species: Ovis aries; assay: Antibody stimulation by serum hemagglutininin titer over the titer for the infected placebo-treated control in sheep red blood cells; NA=Not active; assay type: functional, organism-based
Mus musculus [17] = assay: Percent reduction in spleen weight in mice as compared to infected untreated controls at 50 mg/kg; assay type: functional; procedure, shortened: as §1
Ovis aries [18] = assay: Antibody stimulation by serum hemagglutininin titer over the titer for the infected placebo-treated control in sheep red blood cells at 50 mg/Kg of dose; value is 32/16; assay type: functional
Ovis aries [19] = assay: Antibody stimulation by serum hemagglutininin titer over the titer for the infected placebo-treated control in sheep red blood cells at 100 mg/Kg of dose; value is 32/16; assay type: functional
Ovis aries [20] = assay: Antibody stimulation by serum hemagglutininin titer over the titer for the infected placebo-treated control in sheep red blood cells at 50 mg/Kg of dose; value is 128/16; assay type: functional
Ovis aries [21] = assay: Antibody stimulation by serum hemagglutininin titer over the titer for the infected placebo-treated control in sheep red blood cells at 25 mg/Kg of dose; value is 16/16; assay type: functional
Mus musculus [22] = assay: Efficacy against a lethal virus challenge with an interferon sensitive virus, columbia SK was evaluated 14 days postinfection (oral dosing) as number of mice survived out of 15 tested; NT = Not tested; assay type: functional
Ovis aries [23] = species: Ovis aries; assay: Antibody stimulation by serum hemagglutininin titer over the titer for the infected placebo-treated control in sheep red blood cells; value is 128/16; assay type: functional
Ovis aries [24] = assay: Antibody stimulation by serum hemagglutininin titer over the titer for the infected placebo-treated control in sheep red blood cells at 25 mg/Kg of dose; value is 256/64; assay type: functional
Ovis aries [25] = species: Ovis aries; assay: Antibody stimulation by serum hemagglutininin titer over the titer for the infected placebo-treated control in sheep red blood cells; NA = Not active; assay type: functional, organism-based
Ovis aries [26] = assay: Antibody stimulation by serum hemagglutininin titer over the titer for the infected placebo-treated control in sheep red blood cells at 25 mg/Kg of dose; value is 128/16; assay type: functional
Ovis aries [27] = assay: Antibody stimulation by serum hemagglutininin titer over the titer for the infected placebo-treated control in sheep red blood cells at 50 mg/Kg of dose; value is 1024/32; assay type: functional
Ovis aries [28] = assay: Antibody stimulation by serum hemagglutininin titer over the titer for the infected placebo-treated control in sheep red blood cells at 200 mg/Kg of dose; value is 32/16; assay type: functional

SMILES: CCCCNCCOc1ccc2cc3ccc(OCCNCCCC)cc3nc2c1.Cl.O
- Survivors (Mus musculus [1]): 7
- Reduction (Mus musculus [2]): 92%
- Antibody stimulation (Ovis aries [3]): 128

SMILES: CCN(CC)CCOc1ccc2cc3cc([N+](=O)[O-])c(OCCN(CC)CC)c(Cl)c3nc2c1Cl
- Survivors (Mus musculus [1]): 1
- Reduction (Mus musculus [4]): 61%
- Antibody stimulation (Ovis aries [5]): 64

SMILES: CCN(CC)CCOc1ccc2cc3cc([N+](=O)[O-])c(OCCN(CC)CC)c(Br)c3nc2c1Br
- Survivors (Mus musculus [1]): 5
- Reduction (Mus musculus [6]): inactive
- Antibody stimulation (Ovis aries [7]): inactive

SMILES: CCCNCCCOc1ccc2cc3ccc(OCCCNCCC)cc3nc2c1.Cl.O
- Survivors (Mus musculus [1]): 13
- Reduction (Mus musculus [4]): 96%

SMILES: CC(C)NCCOc1ccc2cc3ccc(OCCNC(C)C)cc3nc2c1.Cl
- Survivors (Mus musculus [1]): 15
- Reduction (Mus musculus [4]): 96%
- Antibody stimulation (Ovis aries [8]): 512

SMILES: CCNCCOc1ccc2cc3ccc(OCCNCC)cc3nc2c1.Cl.O
- Survivors (Mus musculus [1]): 7
- Reduction (Mus musculus [2]): 89%
- Antibody stimulation (Ovis aries [9]): 32

SMILES: CCN(CC)CCOc1ccc2cc3ccc(OCCN(CC)CC)cc3nc2c1.Cl.O
- Survivors (Mus musculus [1]): 15
- Reduction (Mus musculus [2]): 70%
- Antibody stimulation (Ovis aries [10]): 256

SMILES: CCCNCCOc1ccc2cc3ccc(OCCNCCC)cc3nc2c1.Cl.O
- Survivors (Mus musculus [1]): 10
- Reduction (Mus musculus [2]): 101%
- Antibody stimulation (Ovis aries [11]): 64

SMILES: Cl.c1cc2cc3ccc(OCCN4CCCCC4)cc3nc2cc1OCCN1CCCCC1
- Survivors (Mus musculus [1]): 5
- Reduction (Mus musculus [2]): 62%
- Antibody stimulation (Ovis aries [12]): 128

SMILES: CNCCCOc1ccc2cc3ccc(OCCCNC)cc3nc2c1.Cl.O
- Survivors (Mus musculus [1]): 8
- Reduction (Mus musculus [2]): 18%
- Antibody stimulation (Ovis aries [9]): 32

SMILES: CCN(CC)CCOc1ccc2cc3ccc(OCCN(CC)CC)c(Br)c3nc2c1Br
- Survivors (Mus musculus [1]): 6
- Reduction (Mus musculus [4]): 92%
- Antibody stimulation (Ovis aries [13]): 64

SMILES: O=P1(N(CCCl)CCCl)NCCCO1 (stereo unspecified) [CYCLOPHOSPHAMIDE ANHYDROUS]
- Reduction (Mus musculus [14]): 102%

SMILES: CCN(CC)CCOc1ccc2c(c1)C(=O)c1cc(OCCN(CC)CC)ccc1-2 [TILORONE]
- Survivors (Mus musculus [15]): 5

SMILES: CCC(CO)NCCCOc1ccc2cc3ccc(OCCCNC(CC)CO)cc3nc2c1.Cl.O (stereo unspecified)
- Reduction (Mus musculus [2]): 74%
- Antibody stimulation (Ovis aries [16]): inactive

SMILES: CCN(CC)CCOc1ccc2cc3ccc(OCCN(CC)CC)c([N+](=O)[O-])c3nc2c1[N+](=O)[O-]
- Survivors (Mus musculus [1]): 1
- Reduction (Mus musculus [2]): 108%
- Antibody stimulation (Ovis aries [13]): 64

SMILES: CN1CCN(CCOc2ccc3cc4ccc(OCCN5CCN(C)CC5)cc4nc3c2)CC1
- Survivors (Mus musculus [1]): 1
- Reduction (Mus musculus [17]): 75%
- Antibody stimulation (Ovis aries [18]): 32

SMILES: CCN(CC)CCOc1cc([N+](=O)[O-])c2cc3cc([N+](=O)[O-])c(OCCN(CC)CC)c(Cl)c3nc2c1Cl
- Survivors (Mus musculus [1]): 3
- Reduction (Mus musculus [17]): 46%
- Antibody stimulation (Ovis aries [19]): 32

SMILES: CNCCOc1ccc2cc3ccc(OCCNC)cc3nc2c1.Cl
- Survivors (Mus musculus [1]): 1
- Reduction (Mus musculus [2]): 86%
- Antibody stimulation (Ovis aries [20]): 128

SMILES: CN(C)CCCOc1ccc2cc3ccc(OCCCN(C)C)cc3nc2c1.Cl.O
- Survivors (Mus musculus [1]): 9
- Reduction (Mus musculus [4]): 54%
- Antibody stimulation (Ovis aries [21]): 16

SMILES: CC(CCOc1ccc2cc3ccc(OCCC(C)N(C)C)cc3nc2c1)N(C)C (stereo unspecified)
- Survivors (Mus musculus [22]): 5

SMILES: c1cc2cc3ccc(OCCN4CCCC4)cc3nc2cc1OCCN1CCCC1
- Survivors (Mus musculus [1]): 5
- Reduction (Mus musculus [17]): 82%
- Antibody stimulation (Ovis aries [13]): 64

SMILES: CCN(CC)CCOc1ccc2cc3cc(N)c(OCCN(CC)CC)c(Cl)c3nc2c1Cl.Cl.O
- Reduction (Mus musculus [14]): 55%
- Antibody stimulation (Ovis aries [23]): 128

SMILES: CCN(CC)CCOc1cc2nc3cc(OCCN(CC)CC)c(C)cc3cc2cc1C.Cl.O
- Survivors (Mus musculus [1]): 4
- Reduction (Mus musculus [2]): 21%
- Antibody stimulation (Ovis aries [24]): 256

SMILES: CN(C)CCCCOc1ccc2cc3ccc(OCCCCN(C)C)cc3nc2c1.Cl.O
- Survivors (Mus musculus [1]): 2
- Reduction (Mus musculus [17]): 52%
- Antibody stimulation (Ovis aries [25]): inactive

SMILES: CCN(CC)CCOc1ccc2cc3ccc(OCCN(CC)CC)c(Cl)c3nc2c1Cl
- Survivors (Mus musculus [1]): 7
- Reduction (Mus musculus [17]): 86%
- Antibody stimulation (Ovis aries [12]): 128

SMILES: CCN(CC)CCCOc1ccc2cc3ccc(OCCCN(CC)CC)cc3nc2c1.Cl.O
- Survivors (Mus musculus [1]): 13
- Reduction (Mus musculus [2]): 72%
- Antibody stimulation (Ovis aries [26]): 128

SMILES: Cl.NCCOc1ccc2cc3ccc(OCCN)cc3nc2c1.O
- Survivors (Mus musculus [1]): 1
- Reduction (Mus musculus [2]): 40%
- Antibody stimulation (Ovis aries [9]): 32

SMILES: Cl.OCCNCCOc1ccc2cc3ccc(OCCNCCO)cc3nc2c1
- Survivors (Mus musculus [1]): 3
- Reduction (Mus musculus [17]): 35%
- Antibody stimulation (Ovis aries [19]): 32

SMILES: Cl.O.c1cc2cc3ccc(OCCCN4CCCCC4)cc3nc2cc1OCCCN1CCCCC1
- Survivors (Mus musculus [1]): 9
- Reduction (Mus musculus [17]): 74%
- Antibody stimulation (Ovis aries [27]): 1024

SMILES: CCNCCCOc1ccc2cc3ccc(OCCCNCC)cc3nc2c1.Cl.O
- Survivors (Mus musculus [1]): 7
- Reduction (Mus musculus [4]): 78%
- Antibody stimulation (Ovis aries [28]): 32

— ChEMBL document CHEMBL1122410, “Synthesis of 3,6-bis(aminoalkoxy)acridines and their effect on the immune System” (1983)
